High-throughput results (PubChem BioAssay)
GSK3beta inhib = blocks human GSK3beta kinase activity; GST-GSK3beta kinase, ADP-Glo luminescence, 60 min; stronger effect = lower value; actives 0.038% (n = 300,000); activity score (negative = inhibition), % at 10 µM;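 active = more than half of replicate wells score below -50%, meaning over 50% inhibition versus plate controls; inconclusive = some replicates but at most half score below -50%; inactive = no replicate scores below -50%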;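 note: 0% = median DMSO wells and -100% = median GW8510 positive control wells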
Target sequence (P49841 whole entry, looked up): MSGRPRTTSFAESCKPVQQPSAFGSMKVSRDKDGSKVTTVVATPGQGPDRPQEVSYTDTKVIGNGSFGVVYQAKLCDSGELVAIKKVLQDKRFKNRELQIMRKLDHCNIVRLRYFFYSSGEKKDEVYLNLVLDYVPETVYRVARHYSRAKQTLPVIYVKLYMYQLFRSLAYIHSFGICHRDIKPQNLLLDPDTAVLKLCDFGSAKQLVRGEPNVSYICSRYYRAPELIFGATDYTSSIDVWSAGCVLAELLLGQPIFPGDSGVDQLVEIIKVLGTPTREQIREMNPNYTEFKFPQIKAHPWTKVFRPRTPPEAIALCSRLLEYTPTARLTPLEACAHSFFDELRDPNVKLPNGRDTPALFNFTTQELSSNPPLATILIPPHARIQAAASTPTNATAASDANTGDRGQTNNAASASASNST
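Test system – GST-tagged human GSK3beta kinase, cell-free · Incubation – 60 min enzyme reaction, room temperature · Signal – ADP-Glo luminescence · Also added – peptide substrate and ATP at 25 µM · Controls – DMSO neutral wells and GW8510 at 20 µM as positive · Buffer or medium – Tris/MgCl2 kinase buffer · Measure – Luminescence-derived activity versus plate DMSO and GW8510 wells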
HIV Env fusion = blocks HIV Env-driven cell-cell fusion; HeLa-JRFL Env/CEM21 cell fusion, luciferase; inhibition, % at 12.3 µM; actives 1.1% (n = 360,000); AID 651610;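 active = mean replicate inhibition score of at least 50 and every replicate individually at or above 50; inconclusive = only one of the two criteria met; inactive = mean below 50 and not all replicates reaching 50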;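 note: 0% = plate neutral controls and 100% = maraviroc near 300 nM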
GSIS activator = primary screen for activators of insulin secretion dependent on glucose, INS-1E cells, GLuc reporter luminescence | INS-1E GLuc reporter insulin secretion, 2-3 h | activation, % at 16.6 µM | actives 0.61% (n = 370,000);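 active = lowest replicate activation of at least 40%, so every replicate reaches that level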;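 note: 0% = median of neutral control wells and 100% = median of IBMX positive control wells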
STK33 kinase inh = human STK33 kinase inhibition; purified STK33, MBP phosphorylation, ADP-Glo luminescence; inhibition, % at 10 µM; actives 0.073% (n = 320,000); AID 2661;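 active = inhibition at or above 25%, using the most active replicate where run in duplicate; inactive = inhibition below 25%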
GSK3 alpha inh = human GSK-3 alpha kinase inhibition; P49840; ADP-Glo luminescence, 60 min; inhibition, % at 10 µM; actives 0.1% (n = 320,000); AID 2650;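 active = more than half of replicates show inhibition above 20%; inconclusive = some but at most half of replicates above 20% inhibition; inactive = no replicate shows inhibition above 20%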;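 note: GST-tagged GSK-3 alpha with peptide substrate and 25 µM ATP; 0% = DMSO neutral wells and 100% = GW8510 positive control wells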
CDK5 inh = inhibitors of human CDK5/p35 kinase; actives 0.01% (n = 330,000); inhibition, % at 10 µM; Q00535+Q15078; AID 488839; Recombinant CDK5/p35, ADP-Glo luminescence, 60 min;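 active = highest replicate inhibition of at least 50% and at least 75% of replicates reaching 50%; inconclusive = only one of the two criteria met; inactive = both criteria failed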;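 note: plate controls were DMSO neutral control for no effect and GW8510 at 10 µM for full effect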
Active calls of the source: *; ? = inconclusive; . = not tested or not shown; ! = not active in a repeat; [ ] = dose if it differs, or a comment. Compounds with a hit are over-represented: about 1.4% of the library has one in this group of screens.

SMILES	GSK3beta inhib	HIV Env fusion	GSIS activator	STK33 kinase inh	GSK3 alpha inh	CDK5 inh
CC(=O)Nc1ccc(S(=O)(=O)Nc2ccc3c(c2)n(C)c(=O)n3C)c(C)c1	3	-36	98*	1	-2	0
CCCCCn1c(C(C)NC(=O)CCC)nc2ccccc21 (configuration not stated)	1	74*	.	-1	-1	-2
C/C(=N\N)c1c(-c2ccccc2)c2cc(C)ccc2[nH]c1=O	2	5	.	-2	1	1
CCN(CC)S(=O)(=O)c1ccc(C)c(NC(=O)CN2CCN(Cc3ccccc3)CC2)c1	0	14	-19	1	-1	1
CNC[C@H]1Oc2ccc(N)cc2C(=O)N(C)C[C@H]1C	.	.	10	.	.	.
c1ccc(Oc2ccc(-c3cc(NCCc4cccnc4)n4nccc4n3)cc2)cc1	.	-17	31	.	.	.
O=C(Oc1ccc(/C=N/NC(=O)c2ccccn2)cc1)c1ccc(Br)cc1	2	-22	.	-1	-3	0
CC(C)(C)Sc1ccc(/C=N/O)cc1[N+](=O)[O-]	-36	8	26	2	55*	15
COc1ccc(C(=O)NCC(=O)OCC(=O)NC2CCCCCC2)cc1OC	.	-4	65*	-2	0	0
C/C(N)=C(/C#N)C(=O)CSc1nc(C2CCCCC2)n(-c2ccccc2)n1	1	67*!	2	-1	-1	-3
CN(C)Cc1c(C(=O)N/N=C/c2ccoc2)nnn1-c1nonc1N	-1	7	6	1	0	2
Cc1ccc(-c2nc(N)n(C(=O)c3cccnc3)n2)cc1	-3	-18	.	0	1	1
NC1=NC(=O)/C(=C/c2ccc(-c3ccc(S(N)(=O)=O)cc3)o2)S1	-2	-38	7	0	65*	40
CSc1nc(-c2ccc(Cl)cc2)c(C#N)c(=O)[nH]1	3	59*	0	0	-4	0
CC(=O)Nc1c(C(=O)C2CC2)oc2ccccc12	1	.	50*	-1	-3	-3
Cc1ccc2nc(NC(=O)CCCC(=O)O)sc2c1	-3	69*	3	-1	1	0
N#Cc1c(N)n(C2OC(CO)C(O)C2O)c2ncnc(N)c12 (configuration not stated)	.	84*	.	.	.	57*
CCCC12C(=O)C(C)(C(c3ccccc3)=C1c1ccccc1)C1C(=O)N(c3ccc(C)cc3)C(=O)C12 (configuration not stated)	5	83*	5	-1	-2	-3
CCc1ccc(CN2CCN(C(=O)c3cccc(OC)c3OC)CC2)cc1	1	89*	-2	0	-3	2
CCCN(CCC)Cc1c(C(=O)N/N=C/c2ccoc2)nnn1-c1nonc1N	-58*	10	4	1	72*	1
OC[C@@H]1[C@@H](c2ccc(C#CC3CCCC3)cc2)[C@@H]2CN(CCC(F)(F)F)CCCCN12	.	.	46*	.	.	.
CCOc1ccccc1NC(=O)Cn1cnc2c(cnn2-c2ccc(C)c(C)c2)c1=O	1	.	6	0	-6	-3
COc1ccc(/C=C2/SC(=S)N(CCC(=O)O)C2=O)cc1	3	58*	-3	14	-1	-2
O=C(Nc1ccc(F)cc1)N1[C@@H]2CNC[C@H]1C2c1ccc(/C=C/c2ccccc2)cc1 (some centres not stated)	.	.	9	.	.	.
Cc1ccc(C(=O)c2nc(C(=O)NCCO)nc3ccccc23)cc1	.	6	4	1	0	1
C=CCNC(=O)[C@@H]1[C@H]2C(=O)O[C@H](c3ccccc3)[C@H](c3ccccc3)N2[C@H](c2ccccc2OCCO)[C@@]12C(=O)N(C(=O)OCCOC)c1ccc(C#CCC(C(=O)OC)C(=O)OC)cc12	.	-6[16.7 µM]	.	.	.	.
C[C@H]1CN([C@@H](C)CO)C(=O)c2cccc(NS(=O)(=O)c3cn(C)cn3)c2O[C@H]1CN(C)Cc1ccc(C(F)(F)F)cc1	.	-7[16.7 µM]	-3	.	.	.
